Experimental data gathered from unrelated publications.
Each line is one published result; the experiments were not run side by side.
Observed: metabolic stability
Species: human

Compound	test system	conditions	scaled CLint [mL/min/kg]
Cn1cc([C@H]2C[C@H]3CSC(N)=N[C@@]3(c3ccc(F)cc3F)CO2)cn1	liver microsomes		9.1
CC(C)N1Cc2cc(C(F)(F)F)ncc2C2=CN=C(NCc3c(F)ccc4c3CCO4)N3C=NC(C1=O)C23 (centres unmarked)	liver microsomes	100 µM, 30 min	5.65
O=C1c2ccc(COc3ccccc3)nc2CCN1c1ccc(F)cc1	liver microsomes		18
Nc1nc(-c2ccc(NC(=O)c3ccc(Cl)c(Cl)c3)cc2F)c[nH]1	liver microsomes	5 µM, 1 h, pH 7.4	10.9
CCCN(C)Cc1cc(-c2[nH]c3cccc(F)c3c(=O)c2C)ccc1Cc1ccc(OC(F)(F)F)cc1	liver microsomes		1040
CC(C)(C)n1cc2c(n1)C(O)CC1(CCN(C(=O)c3ccc4[nH]ncc4c3)CC1)O2 (centres unmarked)	liver microsomes		< 8.8
Cc1ccc(F)c2cc(C(=O)N[C@@H]3CCC[C@H](N4CCOCC4)C3)[nH]c12	hepatocytes	0.5 µM, 2 h	75
Cc1cc(NC(=O)Cc2ccc(F)c(C#N)c2)n(CC2CCCCC2)n1	liver microsomes		648
Cc1cc([C@H]2C[C@H]3[C@@H](C)SC(N)=N[C@@]3(c3ccc(F)cc3F)CO2)on1	liver microsomes		< 8
COc1ccc2nc3cc(Cl)ccc3c(Nc3cc(CN4CCCC4)c(O)c(CN4CCCC4)c3)c2n1	hepatocytes	1 µM	3.8
O=C(Nc1ccc(N2C(=O)c3cccc(Cl)c3C2=O)c(Cl)c1)c1ncccc1Cl	liver microsomes	1 µM, pH 7.4	17.2
Nc1nc(-c2cc(F)cc(NC(=O)Nc3cc(F)cc(-c4c[nH]c(N)n4)c3)c2)c[nH]1	liver microsomes	5 µM, pH 7.4	< 20.8
Cc1coc([C@H]2C[C@H]3[C@@H](C)SC(N)=N[C@@]3(c3ccc(F)cc3F)CO2)n1	liver microsomes		< 8
O=C1c2ccc(OCc3cccc(F)c3)nc2CCN1c1ccc(F)cn1	liver microsomes		18
CC(=O)N(C)C1CCN(c2cc(F)cc(NC(=O)c3cc4c(F)ccc(C)c4[nH]3)c2)C1 (centres unmarked)	hepatocytes	0.5 µM, 2 h	64
Cc1coc([C@H]2C[C@H]3[C@@H](CF)SC(N)=N[C@@]3(c3ccc(F)cc3F)CO2)n1	liver microsomes		27.8
Nc1nc(-c2cccc(NC(=O)Nc3cccc(-c4c[nH]c(N)n4)c3)c2)c[nH]1	liver microsomes	5 µM, pH 7.4	< 20.8
NC1=N[C@@]2(c3ccc(F)cc3F)CO[C@@H](c3ncco3)C[C@H]2CS1	liver microsomes		< 8.7
O=C1C2N=CN3C(NCc4c(F)ccc5c4CCO5)=NC=C(c4cnc(C(F)(F)F)cc4CN1CC(F)F)C23 (centres unmarked)	liver microsomes	100 µM, 30 min	11.4
CC(=O)Nc1cc(Nc2cc(NC3CC3)n3ncc(C#N)c3n2)ccc1N1CCC[C@H](O)C1	hepatocytes	1 µM, serum-free	73
